Screening data deposited in PubChem by The Scripps Research Institute Molecular Screening Center.
CHO parental Ca: signal in parental CHO cells, OX1R antagonist counter-screen; parental CHO-K1, ATP-induced calcium, Fluo-8 fluorescence; inhibition, % at 5.6 µM; 0.63% of 330,000 active;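 active = inhibition above that plate's mean sample inhibition plus 3 SD, cut at about 26% in these data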;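 note: 0% = ATP-challenged DMSO wells and 100% = DMSO wells without ATP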
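test system = CHO parental line | reagent = ATP stimulus | measured by = intracellular calcium via Fluo-8 no-wash fluorescent dye | control set = ATP and no-ATP DMSO wells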
OX1R antag-1: blocks the human orexin 1 receptor; O43613; OX1R-expressing cells, FRET antagonist read-out; inhibition, % at 6.6 µM; 1.8% of 330,000 active; AID 485270; in the data active = inhibition mostly above about 38%, no sharp cut-off; inactive = mostly below about 40%;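 note: 0% = agonist challenge alone and 100% = reference antagonist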
GalR3 antagonist: human GalR3 antagonism | AID 651719 | 0.44% of 360,000 active | inhibition, % at 3 µM | HEK293 GalR3-CNG cAMP membrane potential fluorescence; galR3 body fused to GalR1 C-terminus | O60755;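 active = inhibition above the screen-wide average plus 3 SD, cut at about 13% in these data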;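 note: forskolin and galanin both at EC90 stimulate the cells; cAMP rise reported by CNG channel membrane potential dye signal; 0% = forskolin plus galanin with DMSO and 100% = forskolin alone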
Target sequence (O60755 1-299 limits assumed): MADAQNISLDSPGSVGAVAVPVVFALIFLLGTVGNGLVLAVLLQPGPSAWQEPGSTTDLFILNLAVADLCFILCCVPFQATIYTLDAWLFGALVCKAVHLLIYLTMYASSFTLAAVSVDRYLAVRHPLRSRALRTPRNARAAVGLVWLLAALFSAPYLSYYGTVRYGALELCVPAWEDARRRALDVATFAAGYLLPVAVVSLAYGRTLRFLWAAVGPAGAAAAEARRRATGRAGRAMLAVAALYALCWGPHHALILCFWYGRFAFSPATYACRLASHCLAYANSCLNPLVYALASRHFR
GPR7 antagonist: antagonists of human GPR7 (neuropeptides B/W receptor 1); P48145; GPR7-expressing cells, fluorescence antagonist assay; inhibition, % at 4.4 µM; 1.1% of 290,000 active; AID 1861; in the data active = inhibition above about 16%, passing the limit was not always enough;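 note: cells stimulated with the agonist NPW; 0% = agonist with vehicle and 100% = vehicle without agonist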
Target sequence (P48145 whole entry, looked up): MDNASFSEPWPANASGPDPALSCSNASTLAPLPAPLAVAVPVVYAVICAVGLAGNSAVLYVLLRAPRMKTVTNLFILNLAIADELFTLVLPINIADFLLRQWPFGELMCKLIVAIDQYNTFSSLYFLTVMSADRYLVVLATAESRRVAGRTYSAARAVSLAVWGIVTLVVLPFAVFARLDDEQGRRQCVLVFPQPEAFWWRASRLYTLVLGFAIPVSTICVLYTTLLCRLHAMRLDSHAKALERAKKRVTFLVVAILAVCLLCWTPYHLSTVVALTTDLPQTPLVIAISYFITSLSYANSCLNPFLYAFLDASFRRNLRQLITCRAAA
OX1R antag-2: antagonists of human orexin 1 receptor; CHO/OX1R cells, Fluo-8 calcium fluorescence, orexin A; AID 434989; O43613; inhibition, % at 5 µM; 0.43% of 330,000 active;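 active = inhibition above its plate's threshold, mean inhibition of all tested compounds on the plate plus 3 SD, cut at about 37% in these data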;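 note: 0% = orexin A challenge wells and 100% = SB-334867-A antagonist wells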
GPR7 antag cf: human GPR7 antagonism, confirmation assay. inhibition, % at 4.4 µM. shares compounds with GPR7 antagonist. 52% of 2,400 active. GPR7-expressing cells, calcium fluorescence antagonist mode; in the data active = inhibition above about 24%;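 note: stimulated with the GPR7 agonist NPW; 0% = agonist plus vehicle and 100% = vehicle alone without agonist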
MCHR1 antag: MCHR1 (human) antagonism in GPR7 counter-screen | 62% of 2,400 active | shares compounds with GPR7 antagonist | MCHR1-expressing cells, fluorescence antagonist assay | inhibition, % at 4.4 µM | AID 2148; in the data active = inhibition above about 22%;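 note: 0% = vehicle with agonist and 100% = vehicle without agonist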
Numbers without * were called inactive; · = not tested or not shown. Only some compounds are listed: those with a hit (about 3.1% of all), similar ones and a draw of the others.

SMILES	CHO parental Ca	OX1R antag-1	GalR3 antagonist	GPR7 antagonist	OX1R antag-2	GPR7 antag cf	MCHR1 antag
CCc1cc2c3c(c1)C(C)CC(C)(C)N3C(=O)/C2=C1\SC(=O)NC1=O (stereo not drawn)	-5	4	-3	-18	-20	·	·
CCn1c(NC(=O)c2ccc(C)cc2)c2ccccc2nc1=O	-11	4	6	32*	-31	-6	-10
CCCCNC(=O)c1ccc2nc(CC)c(N(CC)CCN(C)C)n2c1	·	·	-3	·	·	·	·
COc1ccccc1-n1c(SCC(N)=O)nnc1-c1ccc(S(=O)(=O)N2CCCCC2)cc1	-8	10	-6	39*	-14	42*	16
COC(=O)CNC(=O)c1c(-c2ccccc2Cl)noc1C	-1	0	-2	23*	2	-1	2
Cc1ccccc1NC(=O)Nc1nc(CN)cs1	·	·	-7	·	·	·	·
Cc1ccc(CCNC(=O)C2CC(=O)N(C3CCCCC3)C2)cc1 (stereo not drawn)	-11	6	-8	28*	-56	-13	-1
COC(=O)c1ccc(-c2nc3cc(N)ccc3o2)cc1	-12	17	-2	61*	-18	-12	18
CCc1cc(=O)oc2c3c(cc(OCC(=O)NCc4ccco4)c12)OC(C)(C)CC3	5	10	·	41*	-29	15	32*
CCN(CC)C(=O)C1=C(C)N(Cc2ccc(C(C)(C)C)cc2)C(=O)C(CC(=O)NCCCCc2ccccc2)C1 (stereo not drawn)	·	·	-7	·	·	·	·
COc1ccc(-c2ccccc2C2Cc3nnccc3CN2)cc1 (stereo not drawn)	·	·	-4	·	·	·	·
CC1(c2nnnn2-c2ccc3c(c2)OCCO3)CCC(=O)N1C1CCN(Cc2ccccc2)CC1 (stereo not drawn)	·	·	3	·	·	·	·
CCOC(=O)CSc1nc(N)c(C#N)c(-c2ccc(OCC)cc2)c1C#N	2	33	-8	22*	2	10	22*
Cc1ccccc1NC(=O)c1cccc(C(=O)Nc2ccccc2C)c1	-9	11	-3	·	-34	·	·
CCn1cnc2cc(NC(=O)c3ccco3)ccc21	7	10	-2	2	-7	·	·
Cc1cc(C)nc(CCNC(=O)c2cc(COc3ccccc3)on2)n1	-10	18	-2	27*	-8	3	-1
O=S(=O)(NC1CC1)c1ccc(S(=O)(=O)N2CCc3ccccc32)cc1	-3	32	-2	22*	22	22	29*
COc1cccc(NC(=O)CN2C(=O)COc3ccc(S(=O)(=O)N4CCC(C)CC4)cc32)c1	-4	4	-8	23*	-3	-15	0
C[C@@]12CC[C@@H](C3=C(CCC3)C1)N2c1ccccc1	·	·	-5	·	·	·	·
CC1(C(=O)NCc2ccc3c(c2)OCO3)CCN1C(=O)CC1CCCC1 (stereo not drawn)	·	·	-7	·	·	·	·
CC(Sc1nnc2ccccn12)C(N)=O (stereo not drawn)	11	11	3	25*	13	-6	-5
CC(C)(c1ccccc1)c1ccc(OCCN2CCOCC2)cc1	-10	1	-11	37*	-62	8	6
CN(C(=O)CN1C(=O)C2C3CC(C(Br)C3Br)C2C1=O)C1CCCCC1 (stereo not drawn)	-14	7	-8	23*	-2	39*	4
O=C(NCC1CCCO1)c1[nH]c(C(F)(F)F)nc1-c1ccccc1 (stereo not drawn)	·	·	0	·	·	·	·
Cc1ccc(Cl)cc1NC(=O)c1cc2ccccc2cc1O	58*	65	2	25*	46*	54*	53*
SMILES	CHO parental Ca	OX1R antag-1	GalR3 antagonist	GPR7 antagonist	OX1R antag-2	GPR7 antag cf	MCHR1 antag
CC1CC(C)(C)CC2(C1)NC(=O)N(CC(=O)Nc1ccc3c(c1)OCO3)C2=O (stereo not drawn)	·	·	-7	·	·	·	·
COCCNC(=O)c1ccc(N2CC3CC(C2)c2cccc(=O)n2C3)c(NC(=O)c2ccc(C(C)(C)C)cc2)c1 (stereo not drawn)	·	·	-8	·	·	·	·
Cc1ccc2c(c1)[nH]c1c(N3CCN(Cc4ccccc4)CC3)ncnc12	-9	32	9	-15	30	·	·
COc1ccccc1CCn1cnc(-c2cccc(F)c2)c1C(C)C	·	·	-8	·	·	·	·
COc1ccc(CNC(=O)CSc2nnc(C)c(=O)[nH]2)cc1	-5	6	-7	25*	-4	-6	0
COc1c(C)cc(C(=O)C2CCCN(C(=O)c3csc(C)n3)C2)cc1C (stereo not drawn)	-12	32	5	-19	-14	·	·
COc1cccc(CC(=O)N2CCCC(CO)(Cc3ccc(F)cc3F)C2)c1 (stereo not drawn)	-1	16	-12	26*	-35	-7	-9
CCOC(=O)C1CCCN(C(=O)c2cc3nc(-c4cccc(OC)c4)cc(C(F)(F)F)n3n2)C1 (stereo not drawn)	-8	21	1	-16	-18	·	·
CC1=Nc2ccccc2/C1=C\c1nc(-c2ccccc2)oc1O	14	26	-5	-2	19	·	·
CN(C)CCNc1nc2sc3c(c2c(=O)n1Cc1ccccc1)CCCCC3	·	·	-10	40*	·	35*	58*
COc1ccc(C(=O)N(C(C)C)C(C)C)c(OC)c1	-3	8	-5	25*	-4	14	8
CC(NC(=O)c1ccc(C#N)cc1)C1CC2CCC1C2 (stereo not drawn)	-12	9	-6	23*	-19	-4	13
COCCn1c(SCC(=O)Nc2ccc3c(c2)OCCO3)nnc1-c1ccncc1	-8	19	-1	·	1	·	·
O=C(N[C@@H](Cc1cccnc1)C(=O)N1CCC[C@H]1C(=O)NCCc1ccccc1Cl)c1cccs1	·	·	-2	·	·	·	·
Cc1cc(CNC(=O)COc2ccc(F)cc2F)c2ccccc2n1	-10	30	0	-16	-7	·	·
O=C(CCC1CCCCC1)Nc1c2c(nn1-c1ccc(F)cc1)CS(=O)(=O)C2	-12	9	-8	32*	1	43*	29*
Cc1ncsc1CCOC(=O)c1cccc([N+](=O)[O-])c1	-9	33	1	22*	-1	-18	34*
CN1CCCN(C(=O)c2cc(-c3ccc(Cl)c(Cl)c3Cl)nc3ccccc23)CC1	-10	14	-6	21*	-11	31*	39*
CCc1cc2c(nc1CC)CCCN2S(=O)(=O)c1ccc(C(F)(F)F)cc1	·	·	-7	·	·	·	·
COc1ccc(N=C2NN=C(c3ccc4c(c3)OCCO4)CS2)cc1	-5	21	-2	23*	-7	20	17
O=C(CSc1ccc(F)cc1)Nc1ccc2c(c1)C(=O)NC2=O	31	21	-5	25*	0	36*	43*
CC(C)(C)c1ccc(S(=O)(=O)NCC2CCCO2)cc1 (stereo not drawn)	15	9	-6	-5	-9	·	·
COC(=O)C(NC(=O)c1ccccc1C)(Nc1ncc(S(=O)(=O)c2ccc([N+](=O)[O-])cc2)s1)C(F)(F)F (stereo not drawn)	-6	20	-3	35*	9	41*	37*
Cc1ccccc1N1C(=O)c2cccc3cccc(c23)C1=O	-16	20	-8	-16	-13	·	·
